Screens deposited in PubChem by The Scripps Research Institute Molecular Screening Center.
A selection: hits, their analogues and other compounds. The true share with any hit is near 3%.
S1P3 ag: activates the human S1P3 receptor; Q99500; S1P3 NFAT-BLA reporter cells, agonism, FRET ratio; relative to 1 µM S1P, basal subtracted; activation, % at 4.5 µM; 60,000 compounds, 0.1% hits; AID 373;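 active = activation above the screen-wide mean plus 3 SD, cut at about 4.5% in these data, passing the limit was not always enough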
Target sequence (Q99500 whole entry, looked up): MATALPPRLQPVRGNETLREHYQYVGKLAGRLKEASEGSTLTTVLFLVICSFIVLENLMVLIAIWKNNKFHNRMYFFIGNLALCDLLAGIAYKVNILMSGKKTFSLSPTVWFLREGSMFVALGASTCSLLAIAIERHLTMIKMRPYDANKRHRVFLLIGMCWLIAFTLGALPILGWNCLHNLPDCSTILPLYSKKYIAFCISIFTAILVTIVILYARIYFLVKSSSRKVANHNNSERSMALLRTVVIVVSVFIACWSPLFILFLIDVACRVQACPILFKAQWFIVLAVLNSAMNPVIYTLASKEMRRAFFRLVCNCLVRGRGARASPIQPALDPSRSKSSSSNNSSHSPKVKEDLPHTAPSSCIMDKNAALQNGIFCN
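Assay system: stable CHO line with human S1P3, Gα16, NFAT-BLA reporter; Detection: FRET β-lactamase substrate fluorescence, excitation 405 nm, 460/535 nm emission ratio, background-subtracted; Read-out: percent activation versus median 1 µM S1P response, basal-subtracted, per plate; Incubation: cells plated overnight, compound 4 h 37 °C, substrate 2 h RT.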
S1P1 ag pot: activates or potentiates agonism at human S1P1 receptor; AID 449; S1P1 CRE-bla cells, forskolin, beta-lactamase FRET, potentiator mode; S1P1 agonist co-added at EC20, 2 nM; 100% = saturating reference agonist, 0% = basal; activation, % at 9.5 µM; 56,000 compounds, 0.57% hits;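 active = activation above a cutoff set at the mean activation of all tested compounds plus 3 SD, cut at about 54% in these data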;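 note: forskolin at 4 µM as EC80 and the EC20 agonist is SEW2871; 100% = SEW2871 at its EC100 plus forskolin at EC80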
Target sequence (P21453 whole entry, looked up): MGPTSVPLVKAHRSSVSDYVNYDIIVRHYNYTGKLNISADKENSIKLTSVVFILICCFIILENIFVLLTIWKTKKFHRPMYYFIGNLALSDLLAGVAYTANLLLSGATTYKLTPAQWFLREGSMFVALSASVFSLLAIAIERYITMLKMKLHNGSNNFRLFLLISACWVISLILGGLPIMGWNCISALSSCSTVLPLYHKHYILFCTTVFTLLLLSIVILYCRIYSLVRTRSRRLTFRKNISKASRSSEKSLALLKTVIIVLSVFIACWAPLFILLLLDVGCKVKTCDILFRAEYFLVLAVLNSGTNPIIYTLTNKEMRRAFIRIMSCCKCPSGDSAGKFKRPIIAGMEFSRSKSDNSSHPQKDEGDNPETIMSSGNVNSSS
5-HT1A blocker: 5-HT1a (human) receptor antagonism; 62,000 compounds, 0.68% hits; inhibition, % at 10 µM; P08908; CHO 5-HT1a Ga15 NFAT-bla reporter, antagonist mode;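 active = inhibition above the mean of all tested compounds plus 3 SD, cut at about 43% in these data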;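 note: receptor stimulated by 5-CT agonist at 100 nM near EC80; beta-lactamase reporter measured by ratiometric fluorescence of a cleavable substrate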
HTR1E antagonist: antagonists of human 5-HT1E serotonin receptor. inhibition, % at 6 µM. 65,000 compounds, 0.99% hits. CHO 5-HT1E Ga15 NFAT-bla reporter, FRET, antagonist. P28566;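 active = inhibition above a set limit, the mean inhibition across every tested compound plus 3 SD, cut at about 29% in these data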;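 note: signal is the 460 over 535 nm emission ratio of beta-lactamase substrate; 0% = agonist plus DMSO wells and 100% = wells without agonist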
HTR1E agonist: agonists of human 5-HT1E serotonin receptor | CHO 5-HT1E Ga15 NFAT-bla reporter, FRET; 0% DMSO wells, 100% control agonist wells | activation, % at 6 µM | 65,000 compounds, 0.69% hits | AID 574;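 active = activation above a set limit, the screen-wide mean activation plus 3 SD, cut at about 8.5% in these data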;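 note: 100% = positive control agonist at 1 µM giving full maximal response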
HTR1A agonist: agonists of human 5-HT1a serotonin receptor; P08908; CHO 5-HT1a Ga15 NFAT-bla reporter, FRET ratio; 0% basal, 100% maximal reference agonist; activation, % at 10 µM; 65,000 compounds, 0.56% hits;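 active = activation above the screen-wide mean activation plus 3 SD, cut at about 19% in these data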;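 note: 0% = DMSO wells and 100% = 5-CT at EC100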
An asterisk follows results filed as active; nt = not tested or not shown.

SMILES | S1P3 ag | S1P1 ag pot | 5-HT1A blocker | HTR1E antagonist | HTR1E agonist | HTR1A agonist
CCOC(=O)c1ccc2nc(NC(=O)c3ccco3)sc2c1 | -0.1 | 63.2* | -3.8 | 3.1 | -0.1 | 2.1
N#Cc1nc(COc2ccc(Cl)cc2Cl)oc1N1CCN(c2ccccc2)CC1 | -0.3 | 69.2* | 57.3* | 6.7 | -1.1 | 0.1
COC(=O)c1ccc2c(=O)n(C3CCCCC3)c(SCC#N)nc2c1 | 3.1 | 87.2* | -16.4 | -0.9 | 0.5 | 1.4
CN1CCN(C(=O)CSc2nc(-c3cccs3)cc(-c3cccs3)c2C#N)CC1 | -0.6 | 67.4* | 4.6 | 20.5 | 3.9 | -3.6
O=C(CN1C(=O)NC2(CCCCCC2)C1=O)N1CCC(Cc2ccccc2)CC1 | -1.2 | 19.1 | -17.8 | 1.4 | -0.3 | -1.7
CCNc1nc(Oc2ccccc2)nc(OC(C)C(=O)OCC)n1 (configuration not stated) | -2.8 | -12.2 | nt | -7.7 | -0.1 | 0.0
CCC(C)(C)NC(=O)C(c1ccc(F)cc1)N(Cc1ccco1)C(=O)c1cnccn1 (configuration not stated) | -0.7 | -6.5 | 15.0 | 7.0 | 0.0 | -2.8
O=C1N[C@@H](Cc2cnc[nH]2)C(=O)N2CCC[C@@H]12 | -2.7 | -17.1 | nt | -5.6 | 0.6 | -1.1
O=C(c1ccccc1)N1CCN(c2ccc(NCc3ccc4c(c3)OCO4)cc2)CC1 | -0.4 | 10.0 | 6.0 | 15.3 | -0.5 | -2.5
COc1ccc(NC(=O)CN(c2ccc(C)cc2)S(=O)(=O)c2c(C)nn(C)c2C)cc1OC | -0.4 | 5.1 | -2.6 | 6.4 | 0.0 | -0.3
C=C(C)CSc1nnc(-c2ccccc2)n1N | -1.6 | nt | 0.4 | -4.2 | 41.5* | 0.9
COc1ccccc1N1CCN(C(=O)C2c3ccccc3Oc3ccccc32)CC1 | -1.4 | 16.7 | 54.8* | 42.3* | -0.6 | -2.8
CC1CN(C(=O)CN2C(=O)NC3(CCCCCCC3)C2=O)CC(C)O1 (configuration not stated) | -0.2 | -9.8 | -10.9 | -9.5 | 19.7* | -1.1
CCCCCCc1cc2cc(-c3nnc(-c4ccccc4O)o3)c(=O)oc2cc1O | -0.4 | -13.3 | nt | -19.5 | 4.9 | 48.6*
O=C(c1ccco1)N(CCCN1CCOCC1)c1nc(-c2ccc(Cl)cc2)cs1 | -1.7 | 10.9 | 47.6* | 11.7 | -0.7 | -3.1
CC1(C2(O)CC(c3ccccc3)ON2)CCCCC1 (configuration not stated) | -3.6 | -6.8 | nt | 36.7* | -0.8 | 3.2
C=CCNC(=O)C1CCCN(S(C)(=O)=O)C1 (configuration not stated) | -1.0 | 13.9 | 2.7 | 4.6 | 14.2* | -0.3
COc1ccc(OC)c(NC(=O)CN(c2ccc(C)cc2)S(=O)(=O)c2c(C)noc2C)c1 | -0.3 | 2.2 | 22.4 | 1.6 | 1.6 | 3.2
COCCn1c(N)c(C(=O)NCc2cccs2)c2nc3ccccc3nc21 | 2.7 | -45.0 | -23.0 | 13.2 | 2.0 | 10.7
Cc1cc(C)n2nc(C(=O)OCCOc3ccc(F)cc3)nc2n1 | 0.2 | -13.1 | -12.4 | -1.8 | 0.5 | -0.8
O=C(Oc1ccc2ccccc2c1)c1ccco1 | -0.1 | -20.8 | -11.2 | -7.7 | 0.8 | -2.1
C/C=C/COC(=O)c1[nH]c2c(c1C)C(=O)CC(c1ccco1)C2 (configuration not stated) | -1.5 | 1.3 | 63.8* | 77.9* | -0.5 | -3.0
Cc1sc2ncnc(Sc3nnnn3-c3ccccc3)c2c1C | -0.7 | 86.6* | 41.8 | 26.4 | -0.8 | -3.7
CCC(C)c1ccc2oc(-c3ccc(NC(=O)Cn4cnc5c(=O)n(C)c(=O)n(C)c54)cc3)nc2c1 (configuration not stated) | -0.5 | 110.8* | 9.3 | -5.2 | 1.9 | 7.7
Cn1c(=O)c2ncn(CC(=O)Nc3ccc4oc(-c5cccc6ccccc56)nc4c3)c2n(C)c1=O | -1.0 | -6.5 | -1.4 | 0.6 | -0.4 | -0.6
SMILES | S1P3 ag | S1P1 ag pot | 5-HT1A blocker | HTR1E antagonist | HTR1E agonist | HTR1A agonist
Cc1c(Cc2ccccc2)c(=O)oc2c(CN(C)C)c(O)c(Cl)cc12 | 1.9 | -64.1 | -44.0 | -9.4 | 8.2 | 20.1*
CCCS(=O)(=O)N1CCCC(C(=O)NCCN2CCC(Cc3ccccc3)CC2)C1 (configuration not stated) | 0.0 | -28.1 | 46.5* | -4.4 | 0.4 | -2.3
COc1cc2c(C(=O)NCCCN3CCN(c4cccc(Cl)c4)CC3)cn(C)c(=O)c2cc1OC | nt | nt | 4.7 | 12.3 | 16.5* | 12.3
CCOc1ccc(S(=O)(=O)Nc2ccc(Cl)cn2)c(C)c1C | -1.0 | 43.0 | 13.9 | -2.8 | -0.7 | -0.1
COc1ccccc1NC(=O)Cc1csc(N)n1 | 1.3 | 4.1 | -5.7 | 4.2 | -0.5 | -2.0
COc1cc2c(cc1NC(=O)CSc1nnc(Cc3cccs3)n1C)oc1ccccc12 | -0.7 | 9.3 | 4.0 | -3.4 | -0.2 | 4.5
COc1cccc(C(=O)Nc2ccc(C(=O)O)cc2)c1 | -0.5 | -16.7 | 1.7 | 5.2 | 0.0 | -2.1
O=C(NCc1cccs1)C1CCN(c2ccc(S(=O)(=O)N3CCOCC3)cc2Cl)CC1 | -1.7 | 16.2 | 27.4 | 40.4* | -0.2 | 0.7
COc1ccc(C)cc1S(=O)(=O)N(CC(=O)N1CCCC1)c1ccccc1 | -0.3 | nt | 5.3 | 3.2 | 0.3 | 1.5
O=C(c1ccccc1)c1ccc(OCC(O)CN2CCCCC2)cc1 (configuration not stated) | -0.3 | nt | 0.5 | -2.0 | 0.1 | -2.6
COc1ccc2cc(C(=O)NCc3ccco3)c(=O)oc2c1 | -0.2 | 2.0 | 2.3 | 3.5 | 0.1 | 0.2
Cc1ccccc1NC(=O)CN1C(=O)COc2ccc(Cl)cc21 | 0.2 | -15.6 | 35.6 | 4.4 | 0.7 | -2.2
CCC(C)(C)n1nnnc1C(c1ccc(O)c(OC)c1)N1CCN(c2nc3ccccc3s2)CC1 (configuration not stated) | -0.7 | 4.8 | 25.9 | 4.9 | 24.9* | -0.4
Cc1ccc(C(c2nnnn2C(C)(C)C)N(Cc2ccco2)Cc2cccs2)cc1 (configuration not stated) | -1.9 | -14.3 | 50.8* | -0.4 | 0.2 | -1.6
C=CCOc1cccc(C2/C(=C(/O)c3ccccc3)C(=O)C(=O)N2CCCN2CCOCC2)c1 (configuration not stated) | -1.1 | 2.1 | -6.7 | -6.0 | 0.5 | -2.2
O=C1CC(Sc2nnnn2C2CCCCC2)C(=O)N1c1ccccc1 (configuration not stated) | -1.1 | -25.5 | 44.5* | 23.0 | 0.2 | -1.8
Cc1cc(/C=N/n2cnnc2)c(C)n1-c1cccc(Cl)c1 | 0.7 | -10.1 | -1.3 | -3.4 | -0.7 | -0.9
CCOC(=O)CNC(=O)Cn1cnc2sc(C)c(S(=O)(=O)N3CCC(C)CC3)c2c1=O | nt | nt | -10.8 | -3.5 | 0.9 | 60.0*
NC(=O)c1ccc(OCC(F)(F)C(F)(F)C(F)(F)C(F)(F)C(F)(F)C(F)F)cc1 | -1.3 | 62.8* | 17.3 | 8.8 | -1.9 | -2.4
O=C1OC(Nc2ccc(Br)cn2)c2ccccc21 (configuration not stated) | -4.4 | -4.7 | nt | -18.6 | 0.9 | -0.9
C=CCOc1ccc2ccccc2c1CNc1ncn[nH]1 | -1.2 | 8.2 | 15.5 | 17.4 | 0.2 | -1.0
COc1ccc(-n2ncc3c(N4CCC(C)CC4)ncnc32)cc1 | -0.6 | -5.4 | 0.8 | 2.6 | 0.1 | 0.2
COCCOC(=O)c1[nH]c2c(c1C)C(=O)CC(c1cc(OC)ccc1OC)C2 (configuration not stated) | -0.7 | 6.9 | 26.9 | 21.8 | -0.5 | -0.5
O=C1C(Cl)=C(N2CCCCC2)C(=O)N1c1ccccc1 | -2.3 | 7.6 | 16.6 | -5.6 | -0.6 | -0.3
